Columns and labels:
[1] = target: T1, Peptidyl-prolyl cis-trans isomerase FKBP5 (Homo sapiens, UniProt Q13451); experiment: Binding affinity to human His-tagged FKBP51 FK1 domain (1 to 140) by isothermal titration calorimetric analysis
T1 sequence (Q13451 whole entry): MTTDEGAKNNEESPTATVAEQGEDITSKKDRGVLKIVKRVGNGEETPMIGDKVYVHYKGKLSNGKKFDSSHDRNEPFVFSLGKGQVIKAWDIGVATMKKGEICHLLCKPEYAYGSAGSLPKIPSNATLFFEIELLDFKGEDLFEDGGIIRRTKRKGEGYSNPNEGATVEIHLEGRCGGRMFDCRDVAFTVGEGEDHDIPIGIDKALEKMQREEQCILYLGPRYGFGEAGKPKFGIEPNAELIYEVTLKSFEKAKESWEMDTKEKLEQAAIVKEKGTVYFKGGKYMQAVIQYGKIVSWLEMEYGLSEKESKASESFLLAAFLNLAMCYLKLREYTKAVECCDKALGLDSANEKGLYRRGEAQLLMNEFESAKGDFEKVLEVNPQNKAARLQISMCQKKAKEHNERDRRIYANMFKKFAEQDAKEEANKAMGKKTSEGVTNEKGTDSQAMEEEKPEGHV

[2] = target: T1, Peptidyl-prolyl cis-trans isomerase FKBP5; experiment: Binding affinity to human FKBP51 by competitive fluorescence polarization assay
Procedure, shortened: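 Competitive fluorescence polarization binding assay against the purified FK506-binding domain of human FKBP51, run per a previously described protocol. The read-out is K_i.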

[3] = target: T2, Peptidyl-prolyl cis-trans isomerase FKBP5 (Homo sapiens) (UniProt Q13451); experiment: Binding affinity to FKBP51 (unknown origin) assessed as increase in [3H]-dexamethasone binding to glucocorticoid receptor
T2 sequence (whole entry): T1 sequence (Q13451 whole entry)
Procedure, shortened: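 Reconstituted glucocorticoid receptor (GR) hormone-binding assay. GR-containing lysates were supplemented with purified FKBP51 and incubated with ³H-dexamethasone across a range of compound concentrations. Free ³H-dexamethasone was removed with charcoal–dextran, and GR-bound ³H-dexamethasone was then measured as the read-out.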

[4] = target: Peptidyl-prolyl cis-trans isomerase FKBP1A (Homo sapiens, UniProt P62942); experiment: Binding affinity to FKBP12 (unknown origin) by competitive fluorescence polarization assay
Sequence of Peptidyl-prolyl cis-trans isomerase FKBP1A (P62942 whole entry): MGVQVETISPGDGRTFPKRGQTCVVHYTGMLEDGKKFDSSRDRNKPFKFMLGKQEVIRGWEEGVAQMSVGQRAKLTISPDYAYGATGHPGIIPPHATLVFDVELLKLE

Compound | Kd [1] [µM] | Ki [2] [µM] | Activity [3] | Ki [4] [µM]
COc1ccc(OCCOC(=O)C2CCCCN2S(=O)(=O)c2ccc3[nH]c(=O)sc3c2)cc1OC (stereo not given) | 3.3 | 7.6 | Dose-dependent effect | 
COc1cc2c(c(OC)c1)[C@]1(C)C3CCC[C@@H](C(=O)N1CC2)N3C(=O)C(=O)[C@]1(C)CCCC[C@H]1C |  | > 100 |  | 2.8
COc1ccc(CC[C@@H](OC(=O)C2CCCCN2S(=O)(=O)c2cc(Cl)c(O)c(Cl)c2)c2cccc(OCCN3CCOCC3)c2)cc1OC (stereo not given in full) |  | 0.2 |  | 
CCOC(=O)C1CCCCN1S(=O)(=O)c1ccc2[nH]c(=O)sc2c1 (stereo not given) |  | > 100 |  | 
COc1ccc(OCCOC(=O)C2CCCCN2C(=O)C(=O)c2cc(OC)c(OC)c(OC)c2)cc1OC (stereo not given) |  | > 100 |  | 
COc1cc2c(c(OC)c1)[C@]1(C)C3CCC[C@@H](C(=O)N1CC2)N3S(=O)(=O)c1cc(Cl)c(O)c(Cl)c1 |  | > 100 |  | 2.1
COc1ccc(OCCN2CCC3CCCC(C2=O)N3C(=O)C(=O)c2cc(OC)c(OC)c(OC)c2)cc1OC (stereo not given) |  | 23.7 |  | 
COc1ccc(CC[C@@H](OC(=O)C2CCCCN2S(=O)(=O)c2cc(Cl)cc(Cl)c2)c2cccc(OCC(=O)O)c2)cc1OC (stereo not given in full) |  | 13.8 |  | 
COc1cc2c(c(OC)c1)[C@]1(C)C3CCC[C@@H](C(=O)N1CC2)N3C(=O)C(=O)c1cc(OC)c(OC)c(OC)c1 |  | 18.1 |  | 0.5
COc1ccc(OCCN2CCC3CCCC(C2=O)N3S(=O)(=O)c2cc(Cl)cc(Cl)c2)cc1OC (stereo not given) |  | 8.8 |  | 
CCN1CC2CCCC(C1=O)N2C(=O)C(=O)c1cc(OC)c(OC)c(OC)c1 (stereo not given) |  | > 100 |  | 
COc1ccc(OCCN2CC3CCCC(C2=O)N3S(=O)(=O)c2ccc3[nH]c(=O)sc3c2)cc1OC (stereo not given) | 10.5 |  | Dose-dependent effect | 
COc1ccc(OCCN2CCC3CCCC(C2=O)N3S(=O)(=O)c2ccc3[nH]c(=O)sc3c2)cc1OC (stereo not given) | 0.36 |  | Dose-dependent effect | 
CO[C@H]1C[C@@H]2CC[C@@H](C)[C@@](O)(O2)C(=O)C(=O)N2CCCC[C@H]2C(=O)O[C@H]([C@H](C)C[C@@H]2CC[C@@H](O)[C@H](OC)C2)CC(=O)[C@H](C)/C=C(\C)[C@@H](O)[C@@H](OC)C(=O)[C@H](C)C[C@H](C)/C=C/C=C/C=C/1C [SIROLIMUS] |  | 0.003 |  | 
CCC(C)(C)C(=O)C(=O)N1CCCCC1C(=O)O[C@H](CCc1ccc(OC)c(OC)c1)c1cccc(OCC(=O)O)c1 (stereo not given in full) |  | 2.7 |  | 
C=CC[C@@H]1/C=C(\C)C[C@H](C)C[C@H](OC)[C@H]2O[C@@](O)(C(=O)C(=O)N3CCCC[C@H]3C(=O)O[C@H](/C(C)=C/[C@@H]3CC[C@@H](O)[C@H](OC)C3)[C@H](C)[C@@H](O)CC1=O)[C@H](C)C[C@@H]2OC [TACROLIMUS ANHYDROUS] |  | 0.08 |  | 
COc1cc2c(c(OC)c1)[C@]1(C)C3CCC[C@@H](C(=O)N1CC2)N3S(=O)(=O)c1cc(Cl)cc(Cl)c1 |  | > 100 |  | 0.87
COc1ccc(OCCN2CC3CCCC(C2=O)N3S(=O)(=O)c2cc(Cl)cc(Cl)c2)cc1OC (stereo not given) |  | 1.2 |  | 
COc1ccc(OCCOC(=O)C2CCCCN2S(=O)(=O)c2cc(Cl)cc(Cl)c2)cc1OC (stereo not given) |  | > 100 |  | 
COc1ccc(OCCOC(=O)C2CCCCN2S(=O)(=O)c2ccc3ncsc3c2)cc1OC (stereo not given) |  | > 100 |  | 
CCC(C)(C)C(=O)C(=O)N1C2CCC[C@H]1C(=O)N1CCc3cc(OC)cc(OC)c3[C@]21C |  | > 100 |  | 27.7

From ChEMBL document CHEMBL2346581, “Increasing the efficiency of ligands for FK506-binding protein 51 by conformational control” (J Med Chem, 2013)
